How the values were obtained:
[1] = target: Indolethylamine N-methyltransferase (Oryctolagus cuniculus, UniProt O97972); experiment: Inhibition of New Zealand white rabbit lung INMT using N-methyltryptamine as substrate after 60 to 90 mins by liquid scintillation counting in presence of S-methyl-[14C]adenosylmethionine
Summary of the method: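 Enzyme from male rabbit lung: homogenate in 0.15 M KCl with 10^-4 M DTT and EDTA, 50 000 g supernatant, 40-60% ammonium sulfate fraction dialysed (some runs further Sephadex G-150 purified). Incubation in potassium phosphate pH 7.9 with N-methyltryptamine and S-[methyl-14C]adenosylmethionine, test compound in water or 5% DMSO, 37 °C. Stopped with borate pH 10; 14C-DMT extracted into isoamyl alcohol.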

[2] = target: Indolethylamine N-methyltransferase (Homo sapiens, UniProt O95050); experiment: Inhibition of human lung INMT using N-methyltryptamine as substrate after 90 mins by liquid scintillation counting in presence of S-methyl-[14C]adenosylmethionine
Oryctolagus cuniculus [3] = experiment: In vivo inhibition of New Zealand white rabbit INMT-mediated [14C]NMT to [14C]DMT conversion in brain at 0.5 %, po in drinking water for 5 days; assay type: functional
Summary of the method: (§1)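 Male NZW rabbits (400-500 g), three per group, given 0.5% (v/v) in drinking water for 5 days; controls water. Day 5: pheniprazine 5 mg/kg iv, then 6 h later 25 µCi (0.5 mg) [14C]NMT iv. After 5 min, decapitation; lung and brain frozen in liquid nitrogen. [14C]DMT counted as cpm/g tissue. Values are means of three animals, with Student's t test.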

Oryctolagus cuniculus [4] = experiment: In vivo inhibition of New Zealand white rabbit lung INMT at 0.5 %, po in drinking water for 5 days; assay type: functional
Summary of the method: (§2)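 Male NZW rabbits, three per group, received compound in drinking water (pH 7) throughout, with water for controls. Afterwards decapitated and bled out. Crude lung INMT (54 000g supernatant) assayed by the standard in vitro [14C]SAM/NMT method. Activity taken as cpm/mg protein after 1 h at 37 °C, read in the toluene-isoamyl alcohol phase. Means ± SEM.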

Oryctolagus cuniculus [5] = experiment: In vivo inhibition of New Zealand white rabbit INMT-mediated [14C]NMT to [14C]DMT conversion in lung at 0.5 %, po in drinking water for 5 days; assay type: functional; summary of the method: as §1
Oryctolagus cuniculus [6] = experiment: In vivo inhibition of New Zealand white rabbit lung INMT at 0.02 %, po in drinking water for 12 days; assay type: functional; summary of the method: as §2

Indolethylamine N-methyltransferase (Homo sapiens, UniProt O95050), sequence (O95050 whole entry): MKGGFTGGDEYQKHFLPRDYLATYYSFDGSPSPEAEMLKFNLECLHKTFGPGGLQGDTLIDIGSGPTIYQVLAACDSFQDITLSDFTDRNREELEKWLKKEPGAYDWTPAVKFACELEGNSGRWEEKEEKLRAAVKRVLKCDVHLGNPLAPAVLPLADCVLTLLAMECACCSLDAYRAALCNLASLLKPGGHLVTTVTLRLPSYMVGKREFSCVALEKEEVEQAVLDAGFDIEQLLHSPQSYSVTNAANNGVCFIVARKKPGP
Indolethylamine N-methyltransferase (Oryctolagus cuniculus, UniProt O97972), sequence (O97972 whole entry): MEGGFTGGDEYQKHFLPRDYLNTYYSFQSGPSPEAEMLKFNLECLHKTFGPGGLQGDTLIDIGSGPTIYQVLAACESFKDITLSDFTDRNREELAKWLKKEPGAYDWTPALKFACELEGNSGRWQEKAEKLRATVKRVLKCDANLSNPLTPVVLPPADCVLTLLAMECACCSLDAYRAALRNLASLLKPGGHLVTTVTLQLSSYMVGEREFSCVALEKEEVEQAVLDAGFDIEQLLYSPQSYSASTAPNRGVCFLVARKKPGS

SMILES | IC50 [1] [µM] | also measured
C1CCC2=NCCCN2CC1 | 8 | IC50 [2]: 25.7 µM
CC(C)CN1CCCC1=N | 19.4 | –
C1CN=C2CCCN2C1 | 1.67 | –
C1CCN2CCCC2=NC1 | 74.8 | IC50 [2]: 852 µM
C1CCN2CCCN=C2C1 | 0.7 | –
CC1CC2=NCCCN2C1 (stereo not drawn) | 7 | –
CC1CCC2=NCCCN21 (stereo not drawn) | 13.2 | –
C(=C1/CCC2=NCCCN21)/c1ccccc1 | 37.1 | –
C=C1CN=C2CCCN2C1 | 43.3 | –
ClC1CCCN2CCN=C12 (stereo not drawn) | 52.2 | –
C1CC2=NCCN2C1 | 0.04 | –
CC1CC2=NCCN2C1 (stereo not drawn) | 3.8 | –
CC1(C)CC2=NCCN2C1 | 54.2 | –
CC1CCC2=NCCN21 (stereo not drawn) | 9.3 | –
C1CCC2(CC1)CCC1=NCCN12 | 141 | –
c1ccc(C2CC3=NCCN3C2)cc1 (stereo not drawn) | > 330 | –
c1ccc(C2(c3ccccc3)CC3=NCCN3C2)cc1 | > 330 | –
c1cn2c(n1)CCC2 | 83.1 | –
c1ccc2c(c1)CN1CCN=C21 | > 330 | –
c1ccc2c(c1)CC1C2CC2=NCCN21 (stereo not drawn) | 16.4 | –
C1CN2C(=N1)C1CC3CC(C1)CC2C3 | > 330 | –

SMILES | IC50 [1] [µM] | also measured
C1CCN2CCN=C2C1 | 0.17 | –
C1CN2CCOCC2=N1 | 13.8 | –
C1CN2CCSCC2=N1.O=C(O)/C=C/C(=O)O | 0.5 | inhibition (INH) (Oryctolagus cuniculus [3]): 57%; inhibition (INH) (Oryctolagus cuniculus [4]): 75%; inhibition (INH) (Oryctolagus cuniculus [5]): 64%
CC1CN2CCN=C2CS1 (stereo not drawn) | 30.3 | –
[O-][S+]1CCN2CCN=C2C1 (stereo not drawn) | 3.6 | –
C1=CN2CCN=C2CS1 | 18 | –
CC1=CSCC2=NCCN12 | 45.4 | –
c1ccc2c(c1)SCC1=NCCN12 | > 330 | –
CN1CCSC1=N.I | 0.8 | inhibition (INH) (Oryctolagus cuniculus [6]): 76%
C/N=C1\SCCN1C | 8.1 | –
CCN1CCSC1=N | 0.2 | –
C/N=C1/NCCS1 | 7.7 | –
CCCN1CCSC1=N | 9.9 | –
C=CCN1CCSC1=N | 7.1 | –
C#CCN1CCSC1=N | 13.8 | –
CNN1CCSC1=N | 1.5 | –
CC1CN(C)C(=N)S1 (stereo not drawn) | 7.9 | –
Cn1ccsc1=N | 2 | –
Cn1cc(C(F)(F)F)sc1=N | > 88.6 | IC50 [2]: > 86.6 µM
C/N=c1\ccsn1C | 6.9 | –
C/N=c1\cnsn1C | 5.2 | –

SMILES | IC50 [1] [µM] | also measured
CN1CCOC1=N | 40 | –
C/N=C1\CCCN1 | 27.1 | –
CN1CCCC1=N | 1.5 | –
CCN1CCCC1=N | 1.6 | –
N=C1CCCN1C1CC1 | 67 | –
CCOC(CN1CCCC1=N)OCC | > 106 | –
N=C1CCCN1CCc1ccccc1 | 3720 | –
CN1CCC/C1=N\CC(F)(F)F | > 92.6 | –
C/N=C1\CCCN1C | 31.2 | –
CN1CCC/C1=N\C1CC1 | > 10.3 | –
CN1CCSCC1=N | 6.3 | –
CN1CCCSC1=N | 2 | –
CCN1CCCSC1=N | 1.8 | –
CN1C=CSCC1=N | 3 | –
C/N=C1\CSC=CN1C | 9.8 | –
CN1C=CCSC1=N | 2 | –
Cn1ccccc1=N | 1.6 | –
C=CCn1ccccc1=N | 1.58 | –
N=c1ccccn1CC(F)(F)F | > 9.7 | –
Cn1cccc/c1=N\CC(F)(F)F | > 9.2 | –
Cn1cccc/c1=N\CCO | > 8.9 | –

SMILES | IC50 [1] [µM] | also measured
Cn1cccc/c1=N\C1CC1 | > 10.1 | –
Cn1cccc(C#N)c1=N | 179 | –
Cc1ccn(C)c(=N)c1 | 2.8 | –
Cn1cc(F)ccc1=N | 69.8 | –
Cn1c(F)cccc1=N | 5.3 | –
C/N=c1\cccc(F)n1C | 74 | –
Cn1c(N)cccc1=N | 6.2 | –
C/N=c1\cccc(NC)n1C | 13.1 | –
CCOc1cccc(=N)n1C | > 10.3 | –
CN1CCC=CC1=N | 0.9 | –
Cn1ccncc1=N | > 5260 | –
N#CCn1ccc(=N)cc1 | > 148 | –
C[n+]1ccccc1CC#N | > 11.7 | –
Cc1cc(=N)sn1C | 19.6 | –
Cn1ccc(=N)cc1 | 6.2 | –
C[N+]1=C2CCCN2CCC1 | 38.7 | –
N=C1SCCN1Cc1ccncc1 | > 6.9 | –
NC1=NCCC1 | 33.6 | –
